The results in this text go back to ChEMBL document CHEMBL1142975 (J Med Chem, 2007).

The structures appear in SMILES notation. The source made the active and inactive calls. Where only a bound is given, the exact number is not on record here.

For data set [1], the system named is Vaccinia virus. The experiment in a line: Antiviral activity against vaccinia virus IHD-J in BSC40 cells by CPE assay. The class given is functional, organism-based. Conditions: Orthopoxvirus vaccinia, BSC-40.
A short description of data set [2]: Cytotoxicity against vaccinia virus IHD-J infected BSC40 cells. The class given is cell-based, Macaca mulatta. Conditions: rhesus monkey, BSC-40 cells infected with vaccinia virus IHD-J.
A short description of data set [3]: Metabolic stability in monkey Liver S9 fraction. The class given is ADME, subcellular, Macaca mulatta. Conditions: rhesus monkey. The procedure, abridged:
(§1)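 Compound was incubated with liver S-9 extracts from each species, with NADPH added. Loss of parent compound was followed by LC/MS and reported as half-life in minutes.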

The subject of another data set is Monkeypox virus. The experiment in a line: Antiviral activity against monkeypox virus by CPE assay. Type of data set: functional, organism-based.
In a further data set the test system is Camelpox virus. The experiment in a line: Antiviral activity against camelpox virus by CPE assay. The class given is functional, organism-based.
In data set [4] the test system is Variola virus. Kind of data set: Antiviral activity against variola virus BUT virus by CPE assay. The class given is functional, organism-based.
Data set [5] relates to Variola virus. The experiment in a line: Antiviral activity against variola virus BSH virus by CPE assay. Type of data set: functional, organism-based.
Data set [6] can be described thus: Metabolic stability in rat Liver S9 fraction. Type of data set: ADME, subcellular. The procedure, abridged:
as §1

Data set [7] in a line: Metabolic stability in mouse Liver S9 fraction. Type of data set: ADME, subcellular. The procedure, abridged:
as §1

Data set [8] in a line: Metabolic stability in dog Liver S9 fraction. The class given is ADME, subcellular, Canis lupus familiaris. The procedure, abridged:
as §1

A short description of data set [9]: Metabolic stability in human Liver S9 fraction. Type of data set: ADME, subcellular. The procedure, abridged:
as §1

Data set [10] has as its system Vaccinia virus. The experiment in a line: Antiviral activity assessed as inhibition of extracellular virus formation in vaccinia virus IHD-J infected BSC40 cells at 5 uM after 24 hrs. Type of data set: functional, organism-based. The following applies: Orthopoxvirus vaccinia, BSC-40.
Data set [11] in a line: Tmax in rat at 2 mg/kg, po. Conditions: in vivo. Type of data set: ADME, organism-based. The arrangement: dose 2 mg/kg, route oral. A digest of the protocol: (§2)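 Rats were dosed orally in 0.75% Methocell/1% Tween vehicle, and a separate intravenous arm was run to derive bioavailability. Plasma concentration–time data gave Tmax, Cmax, AUC, t1/2, clearance, Vss and %F.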

Data set [12] can be described thus: Cmax in rat at 2 mg/kg, po. Type of data set: ADME, organism-based. The arrangement: dose 2 mg/kg, route oral. Conditions: in vivo. A digest of the protocol: as §2
A short description of data set [13]: AUC in rat at 2 mg/kg, po. Type of data set: ADME, organism-based. The arrangement: dose 2 mg/kg, route oral. The following applies: plasma. The procedure, abridged:
as §2

Data set [14] can be described thus: Half life in rat at 2 mg/kg, po. Type of data set: ADME, organism-based. The following applies: in vivo. The arrangement: dose 2 mg/kg, route oral. The procedure, abridged:
as §2

A short description of data set [15]: Clearance in rat at 2 mg/kg, po. Conditions: in vivo. The arrangement: dose 2 mg/kg, route oral. The class given is ADME, organism-based. The procedure, abridged: as §2
A further data set concerns Rattus norvegicus. The experiment in a line: Volume of distribution at steady state in rat at 2 mg/kg, po. The following applies: in vivo. The class given is ADME, organism-based. The arrangement: dose 2 mg/kg, route oral. A digest of the protocol:
as §2

Data set [16] can be described thus: Oral bioavailability in rat at 2 mg/kg, po. The following applies: in vivo. The class given is ADME, organism-based. The procedure, abridged: as §2
A further data set relates to Mus musculus. The experiment in a line: Toxicity in mouse at 2000 mg/kg after 28 days. Conditions: in vivo, 672 h. The arrangement: dose 2000 mg/kg. Type of data set: organism-based. A digest of the protocol:
(§3)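 Animals received 28-day repeat dosing, and the no observable adverse effect level (NOAEL) was determined.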

A further data set relates to Cynomolgus monkey. The experiment in a line: Toxicity in cynomolgus monkey at 600 mg/kg after 28 days. The arrangement: dose 600 mg/kg. Type of data set: organism-based, Macaca fascicularis. Conditions: in vivo, 672 h. The procedure, abridged: as §3
Another data set relates to Human alphaherpesvirus 1. Kind of data set: Antiviral activity against HSV1 KOS by plaque reduction assay. The class given is functional, organism-based. The following applies: Human alphaherpesvirus 1, KOS.
For a further data set, the system named is Human betaherpesvirus 5. The experiment in a line: Antiviral activity against human cytomegalovirus AD169 by plaque reduction assay. Conditions: Human betaherpesvirus 5, AD169. Type of data set: functional, organism-based. For orientation: Plaques are areas of infected cells; plaque reduction assays count them against a control.
In data set [17] the test system is Respiratory syncytial virus. The experiment in a line: Antiviral activity against RSV A by plaque reduction assay. The class given is functional, organism-based. The following applies: human respiratory syncytial virus.
Data set [18] concerns Bovine viral diarrhea virus 1. The experiment in a line: Antiviral activity against BVDV NADL by plaque reduction assay. The class given is functional, organism-based. The following applies: Bovine viral diarrhea virus isolates and strains.
In another data set the test system is Rotavirus. The experiment in a line: Antiviral activity against rotavirus by plaque reduction assay. Type of data set: functional, organism-based.
A further data set has as its system Cowpox virus. The experiment in a line: Antiviral activity against cowpox virus by CPE assay. Type of data set: functional, organism-based.

Broadly, the EC50 is the concentration needed to bring the measured effect to its halfway point. Broadly, the CC50 is the concentration that lowers cell viability or growth by half. As a reminder, the half-life is the time needed for the level to fall by half in the phase considered. What is called Tmax is the time at which the peak concentration occurs. In general, Cmax refers to the maximum level reached in the sampled fluid or tissue. In general, AUC refers to the area under the concentration-time curve, a measure of exposure. The term CL/F denotes clearance divided by bioavailability, as obtained after extravascular dosing. What is called bioavailability is the share of a dose that reaches the circulation, judged against a reference dose that is usually intravenous.

In the data set on Vaccinia virus [1], `Cc1cc(C(=O)NN2C(=O)[C@@H]3C4C=CC(C5CC54)[C@@H]3C2=O)[nH]n1` (stereo partly specified) had a concentration for a half-maximal effect (EC50) of 7100 nM. The compound further registered a CC50 in data set [2] of over 100000 nM.

For `O=C(NN1C(=O)[C@@H]2C3C=CC(C4CC43)[C@@H]2C1=O)c1cccc(Br)c1` (stereo partly specified), it took 50 nM to reach a half-maximal effect with Vaccinia virus [1] (EC50). The compound also came in with a CC50 in [2] of over 100000 nM.

Turning to `COc1ccc(C(=O)NN2C(=O)[C@@H]3C4C=CC(C5CC54)[C@@H]3C2=O)cc1` (stereo partly specified), the EC50 with Vaccinia virus [1] stood at 2200 nM. The compound further yielded a cytotoxic concentration (CC50) in data set [2] of over 100000 nM.

As for `O=C(NN1C(=O)[C@@H]2C3C=CC(C4CC43)[C@@H]2C1=O)c1ccc(C(F)(F)F)cc1` (stereo partly specified), the half-life in data set [3] is over 3.33 h; in [6], over 3.33 h; in data set [7] it was over 3.33 h; in [8], over 3.33 h; in data set [9], over 3.33 h; in [14] it was 4.2 h. Also, the concentration giving a half-maximal response (EC50) in the data set with Vaccinia virus [1] was 40 nM; with Monkeypox virus, 10 nM; in the data set with Camelpox virus, 10 nM; in the data set with Variola virus [4], 20 nM; in the data set with Variola virus [5], 50 nM; in the data set on Human alphaherpesvirus 1, over 40000 nM. Moreover, the EC50 (in the data set on Human betaherpesvirus 5; in [17]; in [18]; in the data set on Rotavirus) was over 40000 nM each time. Moreover, in data set [2], the CC50 was over 100000 nM. Further, the result in the data set on Vaccinia virus [10] was Active. Moreover, the Tmax in data set [11] was found to be 2.2 h. The compound further registered a Cmax in data set [12] of 920 ng/mL. The compound further came in with an AUC in data set [13] of 6100 ng·h/mL. The same compound gave a CL/F in data set [15] of 8.67 mL/min/kg. The same compound gave a Vss with Rattus norvegicus of 0.6 L/kg. Besides, the bioavailability in [16] amounted to 31%. The Activity result with Mus musculus and in the data set on Cynomolgus monkey was “Non-toxic” in each case.

For the compound `O=C(NN1C(=O)[C@@H]2C3C=CC(C4CC43)[C@@H]2C1=O)c1ccccc1Cl` (stereo partly specified), the values for the EC50 in the data set on Vaccinia virus [1] and in the data set with Cowpox virus were 3000 nM and over 20000 nM, respectively. Also, the CC50 in [2] is over 100000 nM.

As to `O=C(NN1C(=O)[C@@H]2C3C=CC(C4CC43)[C@@H]2C1=O)c1ccc(Cl)cc1` (stereo partly specified), the 50% effective concentration (EC50) in the data set on Vaccinia virus [1] was 20 nM; with Cowpox virus, 770 nM. Besides, in data set [2], the CC50 was over 100000 nM.

As to `O=C(NN1C(=O)[C@@H]2C3CCC(C4CC43)[C@@H]2C1=O)c1ccc(C(F)(F)F)cc1` (stereo partly specified), the EC50 with Vaccinia virus [1] came out at 20 nM; with Monkeypox virus it was 80 nM; in the data set on Camelpox virus it was 30 nM; with Variola virus [4], 10 nM; with Variola virus [5], 200 nM. This compound showed a half-maximal cytotoxic concentration (CC50) in data set [2] of over 100000 nM.

In turn, `Nc1ccc(C(=O)NN2C(=O)[C@@H]3C4C=CC(C5CC54)[C@@H]3C2=O)cc1` (stereo partly specified) had an EC50 in the data set on Vaccinia virus [1] of 7700 nM. Further, the CC50 in data set [2] is over 92000 nM.

As for `O=C(NN1C(=O)[C@@H]2C3C=CC(C4CC43)[C@@H]2C1=O)c1ccc(Br)cc1` (stereo partly specified), the half-life is over 3.33 h in data set [3]; over 3.33 h in data set [6]; over 3.33 h in data set [7]; over 3.33 h in [8]; 0.95 h in [9]. Also, the EC50 in the data set with Vaccinia virus [1] was determined as 20 nM; in the data set with Monkeypox virus it was 10 nM; in the data set with Camelpox virus it was 10 nM; in the data set with Variola virus [4], 20 nM; in the data set on Variola virus [5], 50 nM. In data set [2], this compound showed a CC50 of over 100000 nM.

In the case of `O=C(NN1C(=O)[C@@H]2C3C=CC(C4CC43)[C@@H]2C1=O)c1cccc(Cl)c1` (stereo partly specified), the results for the EC50 with Vaccinia virus [1] and with Cowpox virus were 40 nM and 600 nM, respectively. In data set [2], this compound registered a CC50 of over 100000 nM.

With `O=C(NN1C(=O)[C@@H]2C3C=CC(C4CC43)[C@@H]2C1=O)c1ccccc1Br` (stereo partly specified), the EC50 with Vaccinia virus [1] stood at 2300 nM; with Monkeypox virus, 3600 nM; with Camelpox virus, 3800 nM; in the data set on Variola virus [4] it was 1400 nM; in the data set with Variola virus [5], 3300 nM. This compound also registered a CC50 in [2] of over 100000 nM.

On to `O=C(NN1C(=O)[C@@H]2C3C=CC(C4CC43)[C@@H]2C1=O)c1ccc([N+](=O)[O-])cc1` (stereo partly specified), for which the EC50 in the data set on Vaccinia virus [1] was determined as 20 nM. The compound further yielded a CC50 in data set [2] of over 86000 nM.

As to `O=C(NN1C(=O)[C@@H]2C3C=CC(C4CC43)[C@@H]2C1=O)c1ccncc1` (stereo partly specified), the EC50 with Vaccinia virus [1] turned out to be 500 nM; in the data set on Monkeypox virus, 150 nM; in the data set on Camelpox virus it was 110 nM; in the data set on Variola virus [4], 220 nM; in the data set on Variola virus [5] it was 400 nM. This compound showed a CC50 in [2] of over 100000 nM.

Take `O=C(NN1C(=O)[C@@H]2C3C=CC(C4CC43)[C@@H]2C1=O)c1ccccn1` (stereo partly specified): the concentration giving a half-maximal response (EC50) is over 20000 nM with Vaccinia virus [1]; over 16000 nM in the data set with Monkeypox virus; 4200 nM with Camelpox virus; 10000 nM with Variola virus [4]; over 20000 nM with Variola virus [5]. In data set [2], this compound gave a half-maximal cytotoxic concentration (CC50) of over 100000 nM.

`CN(C)c1ccc(C(=O)NN2C(=O)[C@@H]3C4C=CC(C5CC54)[C@@H]3C2=O)cc1` (stereo partly specified) displayed a concentration giving a half-maximal response (EC50) in the data set with Vaccinia virus [1] of 2000 nM. Besides, in data set [2], the half-maximal cytotoxic concentration (CC50) was over 100000 nM.

In the data set on Vaccinia virus [1], `Cn1cccc1C(=O)NN1C(=O)[C@@H]2C3C=CC(C4CC43)[C@@H]2C1=O` (stereo partly specified) registered an EC50 of 15800 nM. The same compound returned a CC50 in data set [2] of over 100000 nM.

As for `O=C(NN1C(=O)[C@@H]2C3C=CC(C4CC43)[C@@H]2C1=O)c1cccnc1` (stereo partly specified), in the data set on Vaccinia virus [1], a half-maximal response (EC50) required 740 nM. This compound returned a CC50 in data set [2] of over 100000 nM.
